Measurements taken from ChEMBL document CHEMBL1124245, “Investigation of the structural parameters involved in the mu and delta opioid receptor discrimination of linear enkephalin-related peptides” (J Med Chem, 1988).
pIC50, pKi: −log10 of the molar value. Numbered stars: 1 amine (or outer) side, 2 acyl side, 3 side chain; on linkers, the order of the positions; unused ones are H or OH. Square brackets hold non-standard residues; d marks the D form. Peptide text beside a SMILES is read from it. X1 = CC[C@H](O)[C@H](N[*:1])C(=O)[*:2]; azaGly = NNC(=O)O

What was measured:
[1] = target: Opioid receptors; mu & delta (Homo sapiens, UniProt P41143+P35372); assay: Inhibition of electrically evoked contraction of guinea pig ileum (myenteric plexus;longitudinal muscle)[agonist action at mu 1 opioid receptors) and inhibition of electrically evoked contraction of mouse vas deferens (agonist action at delta 1 opioid receptor); assay type: functional, tissue-based
[2] = organism: Mus musculus; assay: Inhibitory activity after protection from beta-CNS-induced inactivation in MVD; assay type: functional
[3] = organism: Mus musculus; assay: Inhibitory activity before protection from beta-CNS-induced inactivation in MVD; assay type: functional
[4] = target: Mu-type opioid receptor (Rattus norvegicus, UniProt P33535); assay: Inhibition of [3H]DAGO binding to mu 1 opioid receptor in rat brain membranes; assay type: cell membranes
How it was run: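 Rat brain membranes, 0.6–0.7 mg protein, in 50 mM Tris-HCl pH 7.4 with 1 nM [3H]DAGO. Incubated 40 min at 35 °C, then filtered and washed with cold buffer. Bound radioactivity counted by scintillation. Nonspecific binding taken with 10 µM levorphanol, triplicates. Nine unlabeled-ligand concentrations, Hill-plot fit, Ki by Cheng-Prusoff. Three to six independent determinations.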

[5] = target: Mu-type opioid receptor (Cavia porcellus, UniProt P97266); assay: Inhibition of electrically evoked contraction of guinea pig ileum (myenteric plexus:longitudinal muscle preparation) by agonist action at mu 1 opioid receptors; assay type: functional, tissue-based
How it was run: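 Electrically stimulated guinea pig ileum twitch. IC50 for half-maximal inhibition taken from six to eight log dose-response curves, six concentrations each. [Met]enkephalin IC50 measured on the same preparation. Agonist IC50 multiplied by the mean [Met]enkephalin IC50 divided by that assay's [Met]enkephalin IC50.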

[6] = system: Mus musculus; assay: Analgesic potency in mice after icv injection and 10 min before exposing to hot plate; assay type: functional
How it was run: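 Albino mice, 24–28 g, given drug icv by hand (10 µL, modified 30-gauge needle). Jump latency timed on a 55 ± 0.2 °C hot plate 10 min later, experimenter blind. Cut-off 180 s = 100% analgesia. Percent analgesia = (Tt−Tc)/(180 s−Tc). 10 mice per point. AD50 and 95% confidence limits by Litchfield–Wilcoxon.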

[7] = target: T1, Delta-type opioid receptor (Rattus norvegicus, UniProt P33533); assay: Inhibition of [3H]DSLET binding to delta 1 opioid receptors in rat brain membranes; assay type: cell membranes
[8] = target: T1, Delta-type opioid receptor; assay: Ability to inhibit the binding of [3H]DSLET to Opioid receptor delta 1 in rat brain membranes; assay type: cell membranes

Sequence of Mu-type opioid receptor (Rattus norvegicus, UniProt P33535) (P33535 whole entry): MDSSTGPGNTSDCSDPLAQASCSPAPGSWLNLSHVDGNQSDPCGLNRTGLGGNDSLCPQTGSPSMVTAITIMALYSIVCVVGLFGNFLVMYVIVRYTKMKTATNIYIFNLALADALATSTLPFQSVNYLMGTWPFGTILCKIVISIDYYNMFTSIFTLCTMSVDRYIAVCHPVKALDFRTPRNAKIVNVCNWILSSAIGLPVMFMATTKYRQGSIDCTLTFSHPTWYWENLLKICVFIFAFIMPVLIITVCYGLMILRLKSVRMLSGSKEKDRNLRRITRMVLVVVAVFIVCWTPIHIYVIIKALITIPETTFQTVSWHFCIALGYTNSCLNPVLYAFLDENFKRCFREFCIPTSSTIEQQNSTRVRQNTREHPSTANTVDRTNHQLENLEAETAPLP
Sequence of Mu-type opioid receptor (Cavia porcellus, UniProt P97266) (P97266 whole entry): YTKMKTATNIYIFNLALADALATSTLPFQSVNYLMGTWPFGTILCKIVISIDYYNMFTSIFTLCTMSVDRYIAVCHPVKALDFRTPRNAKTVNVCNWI
T1 sequence (P33533 whole entry): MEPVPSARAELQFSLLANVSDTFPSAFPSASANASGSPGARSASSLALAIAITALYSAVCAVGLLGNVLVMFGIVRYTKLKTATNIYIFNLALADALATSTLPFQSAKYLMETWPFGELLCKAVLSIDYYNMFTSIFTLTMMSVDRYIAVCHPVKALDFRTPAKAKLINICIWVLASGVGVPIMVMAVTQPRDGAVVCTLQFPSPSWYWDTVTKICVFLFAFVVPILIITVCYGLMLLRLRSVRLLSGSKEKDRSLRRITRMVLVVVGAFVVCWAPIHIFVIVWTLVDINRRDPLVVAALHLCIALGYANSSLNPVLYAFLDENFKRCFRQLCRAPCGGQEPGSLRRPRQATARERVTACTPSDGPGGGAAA

Structure (SMILES)	IC50 [1]	pIC50 [2]	pIC50 [3]	pKi [4]	pIC50 [5]	dose [6] [pmol/mouse]	pIC50 ([2]; Mus musculus)	pIC50 ([3]; Mus musculus)	pKi [7]	pKi [8]
CC(C)C[C@H](NC(=O)[C@H](Cc1ccccc1)NC(=O)CNC(=O)[C@H](NC(=O)[C@@H](N)Cc1ccc(O)cc1)[C@H](C)O)C(=O)N[C@H](C(=O)O)[C@@H](C)O [listing 1 of 2 here]	0.15 nM	9.66	9.89	7.60	6.34					
CC(C)C[C@H](NC(=O)[C@H](Cc1ccccc1)NC(=O)CNC(=O)[C@@H](CO)NC(=O)[C@@H](N)Cc1ccc(O)cc1)C(=O)N[C@H](C(=O)O)[C@@H](C)O					6.39	130	9.19	9.42	8.32	
CC(C)CC(C)NC(=O)CNC(=O)[C@@H](C)NC(=O)[C@@H](N)Cc1ccc(O)cc1 (stereo partly specified)	1050 nM			7.77	6.63				6.32	
CC(C)C[C@H](NC(=O)[C@H](Cc1ccccc1)NC(=O)CNC(=O)[C@H](NC(=O)[C@@H](N)Cc1ccc(O)cc1)[C@H](C)O)C(=O)N[C@H](C(=O)O)[C@@H](C)O [listing 2 of 2 here]						50				
CSCC[C@@H](NC(=O)[C@@H](N)Cc1ccc(O)cc1)C(=O)NCC(=O)NCCC(C)C	733 nM			7.82	6.81				6.22	
CC(C)C[C@@H](NC(=O)[C@H](Cc1ccccc1)NC(=O)CNC(=O)[C@@H](C)NC(=O)[C@@H](N)Cc1ccc(O)cc1)C(=O)O [DADLE]						12				
CCN(C(=O)CNC(=O)[C@@H](C)NC(=O)[C@@H](N)Cc1ccc(O)cc1)C(C)CC(C)C (stereo partly specified)	1800 nM			7.45	6.67				5.46	
C[C@@H](NC(=O)[C@@H](N)Cc1ccc(O)cc1)C(=O)NCC(=O)N(C)[C@@H](Cc1ccccc1)C(=O)NCCO [DAMGO]					7.94	1	5.62	7.00		6.15
CC(C)CCNC(=O)CNC(=O)[C@@H](C)NC(=O)[C@@H](N)Cc1ccc(O)cc1	3410 nM			8.00	6.49				5.99	
CC[C@H](O)[C@H](NC(=O)[C@@H](N)Cc1ccc(O)cc1)C(=O)NCC(=O)N[C@@H](Cc1ccccc1)C(=O)N[C@@H](CC(C)C)C(=O)N[C@H](C(=O)O)[C@@H](C)O (H-Y[X1]GFLT-OH)	0.05 nM			7.80	7.67				8.66	
CC(C)CC(C)NC(=O)CNC(=O)[C@H](C)NC(=O)[C@@H](N)Cc1ccc(O)cc1 (stereo partly specified)	>= 50000 nM				≤ 4.30					
CC(C)C[C@H](NC(=O)[C@H](Cc1ccccc1)NC(=O)CNC(=O)NNC(=O)[C@@H](N)Cc1ccc(O)cc1)C(=O)N[C@H](C(=O)O)[C@@H](C)O (H-Y[azaGly]GFLT-OH)	38 nM			5.01	4.85				6.40	
CC(C)C[C@H](NC(=O)[C@H](CC(C)C)NC(=O)[C@H](Cc1ccccc1)NC(=O)CNC(=O)[C@H](NC(=O)[C@@H](N)Cc1ccc(O)cc1)[C@H](C)O)C(=O)O	0.41 nM			7.42	6.59				8.58	
CC(C)C[C@H](NC(=O)[C@H](Cc1ccccc1)NC(=O)CNC(=O)[C@H](NC(=O)[C@@H](N)Cc1ccc(O)cc1)[C@H](C)O)C(=O)N[C@@H](CO)C(=O)O	0.25 nM			7.38	7.00				8.38	
CC(C)C[C@@H](C(=O)N[C@H](C(=O)O)[C@@H](C)O)N(C)C(=O)[C@H](Cc1ccccc1)NC(=O)CNC(=O)[C@H](NC(=O)[C@@H](N)Cc1ccc(O)cc1)[C@H](C)O	1.33 nM			6.80	6.65				7.51	
CC(C)CC(C)NC(=O)CNC(=O)[C@@H](CO)NC(=O)[C@@H](N)Cc1ccc(O)cc1 (stereo partly specified)	990 nM			7.37	6.14				5.86	
CC(C)CC(C)NC(=O)CNC(=O)[C@@H](COC(C)(C)C)NC(=O)[C@@H](N)Cc1ccc(O)cc1 (stereo partly specified)	105 nM			7.86	6.95				7.41	
CC(C)C[C@@H](C(=O)NCCO)N(C)C(=O)CNC(=O)[C@@H](C)NC(=O)[C@@H](N)Cc1ccc(O)cc1	3180 nM			6.94	6.42				5.42	
CC(C)C[C@H](NC(=O)[C@H](CC(C)C)NC(=O)[C@H](Cc1ccccc1)NC(=O)CNC(=O)[C@@H](CO)NC(=O)[C@@H](N)Cc1ccc(O)cc1)C(=O)O	2.45 nM			6.80	6.59	610			8.04	
CC(C)CC(C)NC(=O)CNC(=O)C(C)(C)NC(=O)[C@@H](N)Cc1ccc(O)cc1 (stereo partly specified)	4720 nM			6.77	5.73				5.16	
CC(C)C[C@H](NC(=O)[C@H](Cc1ccccc1)NC(=O)CNC(=O)[C@H](NC(=O)[C@@H](N)Cc1ccc(O)cc1)[C@H](C)O)C(=O)N1C[C@H](O)C[C@H]1C(=O)O	1.1 nM			7.36	7.06	252			8.12	
